ChEMBL document CHEMBL5038571, “Design and Synthesis of EZH2-Based PROTACs to Degrade the PRC2 Complex for Targeting the Noncatalytic Activity of EZH2” (J Med Chem, 2021)
Activity calls are given as the source filed them. The rule behind the calls is not given here.

Key:
[1] = biological target: T1, Protein cereblon/Histone-lysine N-methyltransferase EZH2 (Homo sapiens) (UniProt Q15910+Q96SW2); test: PROTAC activity at CRBN E3 ligase/EZH2 in PRC2 complex in human WSUDLCL2 cells assessed as downregulation of RbAp48 expression at 1 uM pretreated with EPZ6438 for 4 hrs followed by compound addition and measured after 48 hrs by Western blot analysis; type: cell-based
Summary of the method: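 WSU-DLCL-2 cells pretreated 4 h with the named inhibitor, then compound added and incubated a further 48 h. EZH2, SUZ12, EED and RbAp48 measured by western blot (nitrocellulose transfer, skim-milk block, primary antibody overnight at 4 °C, chemiluminescent detection).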

[2] = biological target: T1, Protein cereblon/Histone-lysine N-methyltransferase EZH2 (Homo sapiens); test: PROTAC activity at CRBN E3 ligase/EZH2 in PRC2 complex in human WSUDLCL2 cells assessed as reduction in H3K27me3 level at 1 uM incubated for 48 hrs by Western blot analysis relative to control; type: cell-based; parameters: scale not given: the % may be the effect or the level left
Summary of the method: (§1)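 WSU-DLCL-2 cells treated 48 h (1 μM for the single-concentration screen), lysed; SDS-PAGE, nitrocellulose transfer, 5% milk block, primary antibody 4 °C overnight, chemiluminescence. Bands quantified by densitometry, normalized to GAPDH, expressed relative to DMSO-treated cells; mean ± SD of three independent experiments, t-test.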

[3] = biological target: T1, Protein cereblon/Histone-lysine N-methyltransferase EZH2 (Homo sapiens); test: PROTAC activity at CRBN E3 ligase/EZH2 in PRC2 complex in human WSUDLCL2 cells assessed as induction of SUZ12 degradation incubated for 48 hrs by Western blot analysis; type: cell-based; settings: dose 1-10 µM; summary of the method: as §1
[4] = biological target: T1, Protein cereblon/Histone-lysine N-methyltransferase EZH2 (Homo sapiens); test: PROTAC activity at CRBN E3 ligase/EZH2 in PRC2 complex in human WSUDLCL2 cells assessed as induction of EZH2 degradation at 10 uM incubated for 48 hrs by Western blot analysis; type: cell-based
[5] = biological target: T1, Protein cereblon/Histone-lysine N-methyltransferase EZH2 (Homo sapiens); test: PROTAC activity at CRBN E3 ligase/EZH2 in PRC2 complex in human WSUDLCL2 cells assessed as induction of EZH2 degradation by measuring reduction in EZH2 protein level at 1 uM measured after 48 to 72 hrs by Western blot analysis; type: cell-based; settings: time 48-72 hrs
[6] = biological target: T1, Protein cereblon/Histone-lysine N-methyltransferase EZH2 (Homo sapiens); test: PROTAC activity at CRBN E3 ligase/EZH2 in PRC2 complex in human SU-DHL-6 cells assessed as induction of EED degradation by measuring reduction in EED protein level at 1 uM incubated for 48 hrs by Western blot analysis; type: cell-based
Summary of the method: (§2)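 Cells cultured in DMEM or RPMI 1640 with 10% FBS and 1% penicillin-streptomycin, 37 °C, 5% CO2; exposed to 1 μM compound for 48 h. Lysates run on SDS-PAGE and transferred to nitrocellulose. Blocked 2 h in 5% skim milk, primary antibody overnight at 4 °C, then secondary antibody. Chemiluminescent detection of PRC2 subunits and H3K27me3.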

[7] = biological target: T1, Protein cereblon/Histone-lysine N-methyltransferase EZH2 (Homo sapiens); test: PROTAC activity at CRBN E3 ligase/EZH2 in PRC2 complex in human LNCaP cells assessed as reduction in H3K27me3 level at 1 uM incubated for 48 hrs by Western blot analysis; type: cell-based; summary of the method: as §2
[8] = biological target: T1, Protein cereblon/Histone-lysine N-methyltransferase EZH2 (Homo sapiens); test: PROTAC activity at CRBN E3 ligase/EZH2 in PRC2 complex in human SK-OV-3 cells assessed as induction of EZH2 degradation by measuring reduction in EZH2 protein level at 1 uM incubated for 48 hrs by Western blot analysis; type: cell-based; summary of the method: as §2
[9] = biological target: T1, Protein cereblon/Histone-lysine N-methyltransferase EZH2 (Homo sapiens); test: PROTAC activity at CRBN E3 ligase/EZH2 in PRC2 complex in human SK-OV-3 cells assessed as induction of SUZ12 degradation by measuring reduction in SUZ12 protein level at 1 uM incubated for 48 hrs by Western blot analysis; type: cell-based; summary of the method: as §2
[10] = biological target: T1, Protein cereblon/Histone-lysine N-methyltransferase EZH2 (Homo sapiens); test: PROTAC activity at CRBN E3 ligase/EZH2 in PRC2 complex in human SK-OV-3 cells assessed as induction of EED degradation by measuring reduction in EED protein level at 1 uM incubated for 48 hrs by Western blot analysis; type: cell-based; summary of the method: as §2
[11] = biological target: T1, Protein cereblon/Histone-lysine N-methyltransferase EZH2 (Homo sapiens); test: PROTAC activity at CRBN E3 ligase/EZH2 in PRC2 complex in human WSUDLCL2 cells assessed as effect on SUZ12 mRNA expression at 1 uM incubated for 48 hrs by RT-qPCR analysis; type: cell-based
Summary of the method: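 WSU-DLCL-2 cells treated 48 h with 1 μM compound. Total RNA extracted with Trizol and reverse-transcribed. SYBR qPCR run as 95 °C 30 s, then 40 cycles of 95 °C 6 s and 60 °C 20 s. PRC2 subunit mRNA normalized to the DMSO-treated group; mean SD, t-test.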

[12] = biological target: T1, Protein cereblon/Histone-lysine N-methyltransferase EZH2 (Homo sapiens); test: PROTAC activity at CRBN E3 ligase/EZH2 in PRC2 complex in human WSUDLCL2 cells assessed as increase in EZH2 ubiquitination at 1 uM measured after 48 hrs by co-immunoprecipitation assay; type: cell-based
Summary of the method: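 WSU-DLCL-2 cells treated with 1 μM compound for 48 h and lysed in RIPA buffer. Lysates incubated with antibodies overnight at 4 °C, then 3 h with Protein G agarose beads at 4 °C. Proteins eluted in IP buffer and ubiquitination of the target probed by immunoblot.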

WSUDLCL2 = test: Upregulation of TNFRSF21 mRNA expression in human WSUDLCL2 cells at 1 uM incubated for 48 hrs by qRT-PCR analysis; type: functional, cell-based
Summary of the method: (§3)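 WSU-DLCL-2 or Pfeiffer cells treated 48 h. Trizol RNA extraction, reverse transcription, SYBR qPCR (95 °C 30 s; 40 cycles of 95 °C 6 s, 60 °C 20 s). mRNA normalized to DMSO-treated cells; mean ± SD of three independent experiments, t-test.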

Pfeiffer [13] = test: Upregulation of ADRB2 mRNA expression in human Pfeiffer cells at 1 uM incubated for 48 hrs by qRT-PCR analysis; type: functional, cell-based; summary of the method: as §3
Pfeiffer [14] = test: Upregulation of CDKN2A mRNA expression in human Pfeiffer cells at 1 uM incubated for 48 hrs by qRT-PCR analysis; type: functional, cell-based; summary of the method: as §3
A549 [15] = test: Upregulation of […] mRNA expression in human […] cells at 5 uM incubated for 48 hrs by qRT-PCR analysis; type: functional, cell-based
Summary of the method: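 A549 cells treated 48 h. Trizol RNA extraction, reverse transcription, SYBR qPCR (95 °C 30 s; 40 cycles of 95 °C 6 s, 60 °C 20 s). mRNA normalized to DMSO-treated cells; mean ± SD of three independent experiments.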

A549 [16] = test: Downregulation of […] mRNA expression in human A549 cells at 10 uM incubated for 48 hrs by qRT-PCR analysis; type: functional, cell-based
Summary of the method: (§4)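 Cells treated 48 h. Total RNA extracted with Trizol, reverse-transcribed, and SYBR RT-qPCR run: 95 °C 30 s, then 40 cycles of 95 °C 6 s and 60 °C 20 s. mRNA normalized to the DMSO-treated group. Mean SD of three independent experiments, t-test versus DMSO.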

NCI-H1299 = test: Downregulation of ARL6IP mRNA expression in human NCI-H1299 cells at 10 uM incubated for 48 hrs by qRT-PCR analysis; type: functional, cell-based; summary of the method: as §4
MDA-MB-468 [17] = test: Downregulation of CHEK1 mRNA expression in human MDA-MB-468 cells at 10 uM incubated for 48 hrs by qRT-PCR analysis; type: functional, cell-based; summary of the method: as §4
MDA-MB-468 [18] = test: Downregulation of CENPK mRNA expression in human MDA-MB-468 cells at 10 uM incubated for 48 hrs by qRT-PCR analysis; type: functional, cell-based; summary of the method: as §4

T1 sequence (Q15910 whole entry, looked up): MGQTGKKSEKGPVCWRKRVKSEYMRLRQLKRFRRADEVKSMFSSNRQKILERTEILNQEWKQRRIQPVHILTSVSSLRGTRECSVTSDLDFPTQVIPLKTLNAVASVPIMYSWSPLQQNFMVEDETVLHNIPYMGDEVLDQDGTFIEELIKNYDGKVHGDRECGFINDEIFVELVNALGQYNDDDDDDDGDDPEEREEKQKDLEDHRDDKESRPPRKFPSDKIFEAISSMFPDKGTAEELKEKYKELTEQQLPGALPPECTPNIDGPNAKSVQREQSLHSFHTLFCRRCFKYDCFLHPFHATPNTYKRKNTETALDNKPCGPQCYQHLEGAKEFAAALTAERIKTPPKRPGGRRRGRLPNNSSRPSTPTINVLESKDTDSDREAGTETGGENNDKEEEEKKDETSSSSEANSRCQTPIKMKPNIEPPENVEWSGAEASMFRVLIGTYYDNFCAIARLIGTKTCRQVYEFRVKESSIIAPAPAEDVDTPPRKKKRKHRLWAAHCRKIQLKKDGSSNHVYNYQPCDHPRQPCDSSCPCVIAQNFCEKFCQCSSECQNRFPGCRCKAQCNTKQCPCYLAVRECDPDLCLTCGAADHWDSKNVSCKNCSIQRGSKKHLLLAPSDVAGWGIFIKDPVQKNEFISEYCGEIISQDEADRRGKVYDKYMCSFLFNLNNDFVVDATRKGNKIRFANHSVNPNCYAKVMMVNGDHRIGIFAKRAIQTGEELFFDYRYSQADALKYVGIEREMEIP
T1 sequence (Q96SW2 whole entry, looked up): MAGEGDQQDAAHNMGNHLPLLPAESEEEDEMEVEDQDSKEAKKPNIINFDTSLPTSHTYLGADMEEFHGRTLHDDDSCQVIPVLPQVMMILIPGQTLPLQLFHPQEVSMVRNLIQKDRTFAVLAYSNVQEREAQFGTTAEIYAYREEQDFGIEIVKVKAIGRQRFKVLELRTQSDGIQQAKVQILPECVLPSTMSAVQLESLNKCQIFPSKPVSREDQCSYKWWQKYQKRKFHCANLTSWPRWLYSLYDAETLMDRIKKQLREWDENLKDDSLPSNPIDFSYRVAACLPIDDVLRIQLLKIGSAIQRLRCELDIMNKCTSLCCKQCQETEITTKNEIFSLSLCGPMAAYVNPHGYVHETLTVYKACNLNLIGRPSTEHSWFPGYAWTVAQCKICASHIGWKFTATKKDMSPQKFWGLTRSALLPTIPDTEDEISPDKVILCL

In the case of CCN(c1cc(-c2ccc(CN3CCN(CCCCCCCOc4cccc5c4C(=O)N(C4CCC(=O)NC4=O)C5=O)CC3)cc2)cc(C(=O)NCc2c(C)cc(C)[nH]c2=O)c1C)C1CCOCC1 (stereo not given), the Activity [1] is reported as “inactive”, the Activity [2] is reported as 83% and the Activity [3] is reported as “Dose-Dependent Effect”. The Activity [4] was “inactive”, the Activity [5] was “Active” and the Activity [6] was “Active”. For the same molecule, the Activity [7] was “Active”, the Activity [8] was “Active” and the Activity [9] was “Active”. For the same molecule, the Activity [10] was “Active”, the Activity [11] was “inactive” and the Activity [12] was “Active”. For the same molecule, the Activity (WSUDLCL2) was “Active”, the Activity (Pfeiffer [13]) was “Active” and the Activity (Pfeiffer [14]) was “inactive”. The Activity (A549 [15]) was “Active”, the Activity (A549 [16]) was “Active” and the Activity (NCI-H1299) was “Active”. The Activity (MDA-MB-468 [17]) was “Active” and the Activity (MDA-MB-468 [18]) was “Active”.
